Published values from different studies.
Lines come from different studies, so protocols differ.
Target: Bone morphogenetic protein receptor type-2 (BMPR2, Homo sapiens, UniProt Q13873)
One construct used (Q13873 27-1038): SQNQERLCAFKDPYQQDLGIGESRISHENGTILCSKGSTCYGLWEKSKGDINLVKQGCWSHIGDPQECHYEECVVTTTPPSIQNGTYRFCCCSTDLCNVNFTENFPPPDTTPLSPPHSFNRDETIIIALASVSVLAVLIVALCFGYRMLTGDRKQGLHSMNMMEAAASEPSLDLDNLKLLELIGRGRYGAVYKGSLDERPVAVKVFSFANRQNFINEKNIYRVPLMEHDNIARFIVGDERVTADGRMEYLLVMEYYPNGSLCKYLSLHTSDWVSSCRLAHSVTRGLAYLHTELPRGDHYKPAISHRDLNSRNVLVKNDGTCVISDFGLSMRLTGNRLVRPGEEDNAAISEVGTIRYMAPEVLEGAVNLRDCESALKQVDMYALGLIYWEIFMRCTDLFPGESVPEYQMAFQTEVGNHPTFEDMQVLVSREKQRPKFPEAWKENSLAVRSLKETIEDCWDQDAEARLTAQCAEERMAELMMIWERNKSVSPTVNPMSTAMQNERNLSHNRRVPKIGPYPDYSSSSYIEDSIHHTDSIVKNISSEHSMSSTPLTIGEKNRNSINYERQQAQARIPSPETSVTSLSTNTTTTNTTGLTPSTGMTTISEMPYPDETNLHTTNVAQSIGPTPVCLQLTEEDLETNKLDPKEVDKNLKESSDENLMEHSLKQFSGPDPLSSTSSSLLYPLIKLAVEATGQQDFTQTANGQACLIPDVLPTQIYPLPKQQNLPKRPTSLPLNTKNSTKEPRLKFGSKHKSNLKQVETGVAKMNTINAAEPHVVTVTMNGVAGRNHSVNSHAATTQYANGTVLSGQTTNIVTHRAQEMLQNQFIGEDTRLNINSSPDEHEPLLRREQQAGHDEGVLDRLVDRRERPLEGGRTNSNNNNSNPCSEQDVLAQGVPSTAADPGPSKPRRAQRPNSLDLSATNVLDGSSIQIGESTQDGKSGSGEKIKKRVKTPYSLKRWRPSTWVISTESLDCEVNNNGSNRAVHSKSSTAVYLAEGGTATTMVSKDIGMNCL

| Compound | observed | mode | technique | tested at | measurement | value |
| --- | --- | --- | --- | --- | --- | --- |
| Cn1c2c(c3ccccc31)C(C#N)C(C)(C)NC2=O (stereo not drawn) | thermal stability | – | DSF | 10 µM | ΔTm | 0.2 °C |
| Cc1ccc(C(=O)Nc2ccc(CN3CCN(C)CC3)c(C(F)(F)F)c2)cc1C#Cc1cnc2cccnn12 | cell-free assay | – | – | 23.5 nM | remaining signal | 98% |
| Cc1nccc(COC(=O)N2C[C@@H]3[C@@H](CNC(=O)c4ccc5[nH]nnc5c4)[C@@H]3C2)n1 | cell-free assay | – | competition with immobilised ligand | 1 µM | remaining binding | 81% |
| O=C(CSc1nc2nccnc2c(=O)n1CCc1ccccc1)Nc1nccs1 | enzyme activity | inhibitor | – | 10 µM | inhibition | 17% |
| N#CC1c2c([nH]c3c(Cl)c(Cl)ccc23)C(=O)NC12CCCCC2 (racemic) | thermal stability | – | DSF | 10 µM | ΔTm | 0.7 °C |
| O=C(NCCCC1CCCCC1)c1ccc(CNC(=O)c2cnn(-c3ccccc3)c2C(F)(F)F)cc1 | cell-free assay | – | competition with immobilised ligand | 0.1 µM | remaining binding | 100% |
| O=C(Nc1cnn(-c2csc(C(=O)NC3COC3)c2)c1)Nc1ccccc1Cl | enzyme activity | inhibitor | – | 5 µM | remaining activity | 110% |
| CN1CC(Oc2cnc(C#N)cc2-c2ccn3nc(NC(=O)C4CC4)cc3c2)C1 | enzyme activity | inhibitor | – | 1 µM | inhibition | 1% |
| CS(=O)(=O)NCC[C@H](NC(=O)c1cncc2c1cnn2-c1ccc(F)cc1)c1ccnc(S(C)(=O)=O)c1 | cell-free assay | – | competition with immobilised ligand | 1 µM | remaining binding | 100% |
| Cn1cncc1C1=CN(c2ncnc3[nH]cnc23)CCS1 | enzyme activity | inhibitor | radiometric | 50 nM | inhibition | 21.3% |
| Cn1c2c(c3ccc(Cl)c(Cl)c31)C(C#N)C1(CCOCC1)NC2=O (stereo not drawn) | thermal stability | – | DSF | 10 µM | ΔTm | 0.9 °C |
| C[C@@]1(Cc2ccc(C#N)cc2)C(=O)N(c2cc(Cl)cc(Cl)c2)c2ncc(C(=O)NC3(c4nc(C5CCC5)no4)CC3)n21 | cell-free assay | – | competition with immobilised ligand | 1 µM | remaining binding | 100% |
